Source: ChEMBL document CHEMBL1126822, “7 alpha-Methyl- and 11 beta-ethoxy-substitution of [125I]-16 alpha-iodoestradiol: effect on estrogen receptor-mediated target tissue uptake” (J Med Chem, 1993)

Experiments:
Conditions in all cases: in vivo
[1] = system: Rattus norvegicus; test: Tissue uptake (muscle) of [125I]- after administration of [125I]-labeled compound to immature female rats (n=3) in the presence of 60 microg coinjected estradiol after 1 hour; assay type: ADME, organism-based
Method in brief: (§1)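 Immature female Fischer rats, 24 days old, 55-60 g, unanesthetized in retention cages, given HPLC-purified 125I-labeled steroid (3 μCi, 111 kBq) via lateral tail vein in 200 μL of 9% ethanol-saline with 1% Tween-80. The blocking group was coinjected with 60 μg unlabeled estradiol and sampled at 1 h. Animals were killed under ether at 0.5-24 h. Tissues were KCl-washed, blotted, weighed and gamma-counted. Results are % ID/g, with variation as small-sample-corrected %CV.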

[2] = system: Rattus norvegicus; test: Tissue uptake (muscle) of [125I]- after administration of [125I]-labeled compound to immature female rats (n=4) in the absence of 60 microg coinjected estradiol after 5 hours; assay type: ADME, organism-based; method in brief: as §1
[3] = system: Rattus norvegicus; test: Tissue uptake (fat) of [125I]- after administration of [125I]-labeled compound to immature female rats (n=4) in the absence of 60 microg coinjected estradiol after 2 hours; assay type: ADME, organism-based; method in brief: as §1
[4] = system: Rattus norvegicus; test: Tissue uptake (fat) of [125I]- after administration of [125I]-labeled compound to immature female rats (n=4) in the absence of 60 microg coinjected estradiol after 5 hours; assay type: ADME, organism-based; method in brief: as §1
[5] = system: Rattus norvegicus; test: Tissue uptake (fat) of [125I]- after administration of [125I]-labeled compound to immature female rats (n=5) in the absence of 60 microg coinjected estradiol after 1 hour; assay type: ADME, organism-based; method in brief: as §1
[6] = system: Rattus norvegicus; test: Tissue uptake (kidneys) of [125I]- after administration of [125I]-labeled compound to immature female rats (n=3) in the absence of 60 microg coinjected estradiol after 24 hours; assay type: ADME, organism-based, Kidney; method in brief: as §1
[7] = system: Rattus norvegicus; test: Tissue uptake (kidneys) of [125I]- after administration of [125I]-labeled compound to immature female rats (n=3) in the presence of 60 microg coinjected estradiol after 1 hour; assay type: ADME, organism-based, Kidney; method in brief: as §1
[8] = system: Rattus norvegicus; test: Tissue uptake (kidneys) of [125I]- after administration of [125I]-labeled compound to immature female rats (n=4) in the absence of 60 microg coinjected estradiol and 5 hours; assay type: ADME, organism-based, Kidney; method in brief: as §1
[9] = system: Rattus norvegicus; test: Tissue uptake (liver) of [125I]- after administration of [125I]-labeled compound to immature female rats (n=3) in the absence of 60 microg coinjected estradiol after 0.5 hours; assay type: ADME, organism-based; method in brief: as §1
[10] = system: Rattus norvegicus; test: Tissue uptake (liver) of [125I]- after administration of [125I]-labeled compound to immature female rats (n=4) in the absence of 60 microg coinjected estradiol after 2 hours; assay type: ADME, organism-based; method in brief: as §1
[11] = system: Rattus norvegicus; test: Tissue uptake (lungs) of [125I]- after administration of [125I]-labeled compound to immature female rats (n=3) in the presence of 60 microg coinjected estradiol after 1 hour; assay type: ADME, organism-based; method in brief: as §1
[12] = system: Rattus norvegicus; test: Tissue uptake (lungs) of [125I]- after administration of [125I]-labeled compound to immature female rats (n=4) in the absence of 60 microg coinjected estradiol after 5 hours; assay type: ADME, organism-based; method in brief: as §1
[13] = system: Rattus norvegicus; test: Tissue uptake (lungs) of [125I]- after administration of [125I]-labeled compound to immature female rats (n=5) in the absence of 60 microg coinjected estradiol after 1 hour; assay type: ADME, organism-based; method in brief: as §1
[14] = system: Rattus norvegicus; test: Tissue uptake (muscle) of [125I]- after administration of [125I]-labeled compound to immature female rats (n=3) in the absence of 60 microg coinjected estradiol after 0.5 hours; assay type: ADME, organism-based; method in brief: as §1
[15] = system: Rattus norvegicus; test: Tissue uptake (thyroid) of [125I]- after administration of [125I]-labeled compound to immature female rats (n=3) in the absence of 60 microg coinjected estradiol after 0.5 hours; assay type: ADME, organism-based, Thyroid gland
Method in brief: (§2)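 Immature female Fischer rats, 24 days old, 55-60 g, unanesthetized in retention cages, got HPLC-purified n.c.a. 125I-labeled steroid (3 μCi, 111 kBq) by lateral tail vein. Dose was given in 200 μL saline with 9% ethanol and 1% Tween-80. Deep ether anesthesia, axillary artery cut; tissues KCl-washed, blotted, weighed, gamma-counted as % ID/g; variation as small-sample-corrected %CV.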

[16] = system: Rattus norvegicus; test: Tissue uptake (spleen) of [125I]- after administration of [125I]-labeled compound to immature female rats (n=3) in the absence of 60 microg coinjected estradiol after 0.5 hours; assay type: ADME, organism-based; method in brief: as §2
[17] = system: Rattus norvegicus; test: Tissue uptake (spleen) of [125I]- after administration of [125I]-labeled compound to immature female rats (n=3) in the absence of 60 microg coinjected estradiol after 24 hours; assay type: ADME, organism-based; method in brief: as §2
[18] = system: Rattus norvegicus; test: Tissue uptake (brain) of [125I]- after administration of [125I]-labeled compound to immature female rats (n=3) in the absence of 60 microg coinjected estradiol after 0.5 hours; assay type: ADME, organism-based; method in brief: as §1
[19] = system: Rattus norvegicus; test: Tissue uptake (thyroid) of [125I]- after administration of [125I]-labeled compound to immature female rats (n=4) in the absence of 60 microg coinjected estradiol after 2 hours; assay type: ADME, organism-based, Thyroid gland; method in brief: as §2
[20] = system: Rattus norvegicus; test: Tissue uptake (uterus) of [125I]- after administration of [125I]-labeled compound to immature female rats (n=3) in the absence of 60 microg coinjected estradiol after 0.5 hours; assay type: ADME, organism-based; method in brief: as §2
[21] = system: Rattus norvegicus; test: Tissue uptake (uterus) of [125I]- after administration of [125I]-labeled compound to immature female rats (n=3) in the absence of 60 microg coinjected estradiol. (24 hours after injection) (% coefficient of variation); assay type: ADME, organism-based; method in brief: as §2
[22] = system: Rattus norvegicus; test: Tissue uptake (uterus) of [125I]- after administration of [125I]-labeled compound to immature female rats (n=3) in the presence of 60 microg coinjected estradiol after 1 hour; assay type: ADME, organism-based; method in brief: as §2
[23] = system: Rattus norvegicus; test: Tissue uptake (blood) of [125I]- after administration of [125I]-labeled compound to immature female rats (n=3) in the presence of 60 microg coinjected estradiol after 1 hour; assay type: ADME, organism-based; method in brief: as §1
[24] = system: Rattus norvegicus; test: Tissue uptake (spleen) of [125I]- after administration of [125I]-labeled compound to immature female rats (n=3) in the presence of 60 microg coinjected estradiol after 1 hour; assay type: ADME, organism-based; method in brief: as §2
[25] = system: Rattus norvegicus; test: Tissue uptake (kidneys) of [125I]- after administration of [125I]-labeled compound to immature female rats (n=4) in the absence of 60 microg coinjected estradiol after 5 hours; assay type: ADME, organism-based, Kidney; method in brief: as §1
[26] = system: Rattus norvegicus; test: Tissue uptake (plasma) of [125I]- after administration of [125I]-labeled compound to immature female rats (n=5) in the absence of 60 microg coinjected estradiol after 1 hour; assay type: ADME, organism-based; method in brief: as §2
[27] = system: Rattus norvegicus; test: Tissue uptake (plasma) of [125I]- after administration of [125I]-labeled compound to immature female rats (n=3) in the absence of 60 microg coinjected estradiol after 0.5 hours; assay type: ADME, organism-based; method in brief: as §1
[28] = system: Rattus norvegicus; test: Tissue uptake (plasma) of [125I]- after administration of [125I]-labeled compound to immature female rats (n=3) in the absence of 60 microg coinjected estradiol after 24 hours; assay type: ADME, organism-based; method in brief: as §1
[29] = system: Rattus norvegicus; test: Tissue uptake (uterus) of [125I]- after administration of [125I]-labeled compound to immature female rats (n=3) in the absence of 60 microg coinjected estradiol after 24 hours; assay type: ADME, organism-based; method in brief: as §2
[30] = system: Rattus norvegicus; test: Tissue uptake (uterus) of [125I]- after administration of [125I]-labeled compound to immature female rats (n=3) in the absence of 60 microg coinjected estradiol. (0.5 hours after injection) (% coefficient of variation); assay type: ADME, organism-based; method in brief: as §2
[31] = system: Rattus norvegicus; test: Tissue uptake (blood) of [125I]- after administration of [125I]-labeled compound to immature female rats (n=3) in the absence of 60 microg coinjected estradiol. (24 hours after injection) (% coefficient of variation); assay type: ADME, organism-based; method in brief: as §1

Row | ID/g [1] | ID/g [2] | ID/g [3] | ID/g [4] | ID/g [5] | ID/g [6] | ID/g [7] | ID/g [9] | ID/g [10] | ID/g [11] | ID/g [12] | ID/g [13] | ID/g [14] | ID/g [15] | ID/g [16] | ID/g [17] | ID/g [19] | ID/g [22] | ID/g [23] | ID/g [24] | SMILES | further results
1 | 0.72% | 0.35% | 0.94% | 0.52% | 1.51% | 0.24% | 1.61% | 5.91% | 3.24% | 1.18% | 0.76% | 1.3% | 1.05% | 105.65% | 1.44% | 0.7% | 218.87% | 0.72% | 1.09% | 1.6% | CCO[C@H]1C[C@]2(C)[C@@H](O)[C@H](I)C[C@H]2[C@@H]2CCc3cc(O)ccc3[C@H]21 | ID/g [8]: 0.91%; ID/g [18]: 0.68%; ID/g [20]: 7.85%; ID/g [21]: 1.64%
2 | 0.27% | 0.06% | 1.12% | 0.38% | 1.79% | 0.3% | 0.51% | 1.94% | 1.09% | 0.43% | 0.19% | 0.54% | 0.54% | 40.33% | 0.57% | 0.08% | 66.19% | 0.34% | 0.33% | 0.43% | C[C@@H]1Cc2cc(O)ccc2[C@H]2CC[C@]3(C)[C@@H](O)[C@H](I)C[C@H]3[C@H]12 | ID/g [25]: 0.25%; ID/g [26]: 0.58%; ID/g [27]: 0.68%; ID/g [28]: 0.04%; ID/g [29]: 1.64%; ID/g [30]: 4.32%; ID/g [31]: 0.03%
